BindingDB's records for doi:10.1021/acs.jmedchem.8b00566 (Research Triangle Institute, 2018)
pIC50, pKi: −log10 of the molar value.

Columns and labels:
[1] = molecular target: Kappa-type opioid receptor (Homo sapiens, UniProt P41145); assay: Binding affinity to human full length KOR after 60 mins by radioligand-based scintillation counting
Method in brief: (§1)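 Outsourced radioligand displacement panel run to the provider's standard protocols. Full concentration–displacement curves were run in duplicate. IC50 came from nonlinear regression. Ki was calculated by Cheng–Prusoff from the IC50, the radioligand concentration and historical Kd values of the ligand.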

[2] = molecular target: T1, Sodium-dependent serotonin transporter (Homo sapiens, UniProt P31645); assay: Inhibition of human SERT expressed in HEK293 cells assessed as reduction in SERT-mediated substrate uptake after 30 mins by fluorescence-based assay
Method in brief: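 HEK293 cells stably expressing human SERT were plated at 15000 cells/well in DMEM + 1% dialyzed FBS for at least 6 h. Medium was replaced with 20 mM HEPES/HBSS pH 7.4 and drug was added for 30 min at 37 °C. Fluorescent uptake dye was then added and read after 30 min at 37 °C (ex 440/em 520 nm). IC50 came from nonlinear regression of fluorescence versus concentration.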

[3] = molecular target: T1, Sodium-dependent serotonin transporter; assay: Displacement of [3H]-Paroxetine from recombinant human full length SERT after 60 mins by scintillation counting; method in brief: as §1

T1 sequence (P31645 whole entry): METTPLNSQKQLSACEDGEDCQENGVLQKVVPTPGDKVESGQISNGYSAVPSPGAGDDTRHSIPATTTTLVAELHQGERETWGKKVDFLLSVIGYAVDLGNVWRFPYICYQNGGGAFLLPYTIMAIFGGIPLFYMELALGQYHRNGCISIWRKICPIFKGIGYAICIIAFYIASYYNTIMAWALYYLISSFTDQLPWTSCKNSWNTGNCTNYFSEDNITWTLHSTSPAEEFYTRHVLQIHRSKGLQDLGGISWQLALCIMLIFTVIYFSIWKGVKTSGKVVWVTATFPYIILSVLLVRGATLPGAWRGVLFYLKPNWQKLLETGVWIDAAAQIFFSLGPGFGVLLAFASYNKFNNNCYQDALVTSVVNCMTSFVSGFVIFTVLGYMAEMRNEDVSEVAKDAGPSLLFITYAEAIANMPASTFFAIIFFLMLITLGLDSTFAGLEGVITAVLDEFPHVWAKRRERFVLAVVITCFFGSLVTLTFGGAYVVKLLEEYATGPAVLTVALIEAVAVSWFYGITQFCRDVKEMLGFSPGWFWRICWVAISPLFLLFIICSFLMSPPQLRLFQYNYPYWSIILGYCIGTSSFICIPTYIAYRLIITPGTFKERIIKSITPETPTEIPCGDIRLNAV
Sequence of Kappa-type opioid receptor (P41145 whole entry): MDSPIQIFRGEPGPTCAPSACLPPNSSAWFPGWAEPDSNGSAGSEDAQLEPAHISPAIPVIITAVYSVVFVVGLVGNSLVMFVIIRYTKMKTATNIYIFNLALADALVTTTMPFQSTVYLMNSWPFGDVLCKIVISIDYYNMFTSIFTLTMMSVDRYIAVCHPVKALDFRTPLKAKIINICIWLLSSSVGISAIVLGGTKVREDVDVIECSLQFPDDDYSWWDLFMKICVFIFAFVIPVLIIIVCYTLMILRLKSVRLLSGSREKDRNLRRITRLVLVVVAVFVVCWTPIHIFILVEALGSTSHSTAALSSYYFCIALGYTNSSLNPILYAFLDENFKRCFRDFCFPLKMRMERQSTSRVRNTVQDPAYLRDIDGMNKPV

SMILES: COCc1ccc(-c2ccc(N(C[C@@H](N)[C@@H](C)OC)C(=O)[C@@H]3C[C@H]3c3ccccn3)cc2)cc1
- pKi [1]: 5.64
- pIC50 [2]: 4.60
- pKi [3]: 6.12
